Laboratory results published in ChEMBL document CHEMBL1144203, “Synthesis and antiviral evaluation of acyclic azanucleosides developed from sulfanilamide as a lead structure” (Bioorg Med Chem, 2008).
Calls of active or inactive are those of the source. The calls are words filed in the database; no cut-off is given here.

What was measured:
[1] = system: Punta Toro virus; test: Antiviral activity against Punta Toro virus infected in Vero cells assessed as inhibition of virus-induced cytopathic effect by MTS assay; format: functional, organism-based
Summary of the method: (§1)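 Vero cell monolayers infected with Coxsackie B4 virus or Punta Toro virus, with test compounds at up to 100 μM. EC50 is the concentration giving 50% inhibition of virus-induced cytopathic effect (CPE), scored visually or from cell viability by the colorimetric formazan-based MTS assay.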

[2] = system: Feline coronavirus; test: Antiviral activity against feline coronavirus infected in CRFK cells assessed as inhibition of virus-induced cytopathic effect at 100 uM by MTS assay; format: functional, organism-based
[3] = Cytotoxicity against MDCK cells assessed as decrease in cell viability by MTS assay; format: cell-based, Canis lupus familiaris; settings: dog
Summary of the method: (§2)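 Uninfected host cells were exposed to compound. CC50 was taken as the concentration giving a 50% fall in cell viability, measured by a colorimetric formazan-based MTS assay.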

[4] = system: Coxsackievirus B4; test: Antiviral activity against Coxsackievirus B4 infected in HeLa cells assessed as inhibition of virus-induced cytopathic effect at 100 uM by MTS assay; format: functional, organism-based
Summary of the method: (§3)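 HeLa cells were infected with the virus, and compounds were tested up to 100 μM. EC50 is the concentration that halves virus-induced cytopathic effect, read by visual CPE scoring or by MTS formazan colorimetric viability measurement.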

[5] = system: HEL; test: Cytotoxicity against HEL cells assessed as decrease in cell viability upto 100 uM by MTS assay; format: cell-based; settings: human
[6] = system: Sindbis virus; test: Antiviral activity against Sindbis virus infected in Vero cells assessed as inhibition of virus-induced cytopathic effect at 100 uM by MTS assay; format: functional, organism-based
Summary of the method: (§4)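 Vero cell monolayers were infected with the virus in cell-based CPE assays. EC50 is the concentration giving 50% inhibition of virus-induced cytopathic effect, scored visually or by MTS formazan colorimetric cell-viability read-out. The highest concentration tested was 100 μM for most compounds and lower for a few.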

[7] = system: Human respirovirus 3; test: Antiviral activity against Parainfluenza 3 virus infected in Vero cells assessed as inhibition of virus-induced cytopathic effect at 100 uM by MTS assay; format: functional, organism-based; summary of the method: as §4
[8] = Cytotoxicity against CRFK cells assessed as decrease in cell viability by MTS assay; format: cell-based, Felis catus; settings: cat; summary of the method: as §2
[9] = system: Mammalian orthoreovirus 1; test: Antiviral activity against Reovirus1 infected in Vero cells assessed as inhibition of virus-induced cytopathic effect at 100 uM by MTS assay; format: functional, organism-based; summary of the method: as §4
[10] = system: Felid alphaherpesvirus 1; test: Antiviral activity against feline herpes virus infected in CRFK cells assessed as inhibition of virus-induced cytopathic effect at 100 uM by MTS assay; format: functional, organism-based
[11] = system: HeLa; test: Cytotoxicity against human HeLa cells assessed as decrease in cell viability upto 100 uM by MTS assay; format: functional, cell-based
Summary of the method: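 Uninfected HeLa host cells were tested up to 100 μM. CC50 is the concentration causing a 50% drop in cell viability by colorimetric formazan-based MTS assay. Alternatively, MCC is the minimal concentration giving microscopically detectable alteration of normal cell morphology.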

[12] = Cytotoxicity against MDCK cells assessed as alteration in cell morphology by MTS assay; format: cell-based, Canis lupus familiaris; settings: dog
Summary of the method: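 Uninfected host cells were exposed to compound and examined under the microscope. MCC was the minimal compound concentration causing a microscopically detectable change in normal cell morphology.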

[13] = system: Coxsackievirus B4; test: Antiviral activity against Coxsackievirus B4 infected in Vero cells assessed as inhibition of virus-induced cytopathic effect by MTS assay; format: functional, organism-based; settings: Enterovirus B; summary of the method: as §1
[14] = system: Human alphaherpesvirus 1; test: Antiviral activity against HSV1 virus infected in HEL cells assessed as inhibition of virus-induced cytopathic effect at 100 uM by MTS assay; format: functional, organism-based
[15] = system: Respiratory syncytial virus; test: Antiviral activity against respiratory syncytial virus infected in HeLa cells assessed as inhibition of virus-induced cytopathic effect at 100 uM by MTS assay; format: functional, organism-based; summary of the method: as §3
[16] = system: Human alphaherpesvirus 2; test: Antiviral activity against HSV2 virus infected in HEL cells assessed as inhibition of virus-induced cytopathic effect at 100 uM by MTS assay; format: functional, organism-based
[17] = system: Coxsackievirus B4; test: Antiviral activity against Coxsackievirus B4 infected in Vero cells assessed as inhibition of virus-induced cytopathic effect at 100 uM by MTS assay; format: functional, organism-based; summary of the method: as §4
[18] = system: Vero; test: Cytotoxicity against african green monkey Vero cells assessed as decrease in cell viability upto 100 uM by MTS assay; format: cell-based; settings: chlorocebus sabaeus
[19] = Cytotoxicity against CRFK cells assessed as decrease in cell viability upto 100 uM by MTS assay; format: cell-based, Felis catus; settings: cat
[20] = system: Punta Toro virus; test: Antiviral activity against Punta Toro virus infected in Vero cells assessed as inhibition of virus-induced cytopathic effect at 100 uM by MTS assay; format: functional, organism-based; summary of the method: as §4
[21] = system: MDCK; test: Cytotoxicity against MDCK cells assessed as decrease in cell viability upto 100 uM by MTS assay; format: cell-based, Canis lupus familiaris; settings: dog

SMILES	Activity [2]	Activity [4]	Activity [5]	Activity [6]	Activity [7]	Activity [9]	Activity [10]	Activity [11]	Activity [14]	Activity [15]	Activity [16]	also measured
CC(C)(C)C(=O)OCCN(Cn1cc(F)c(=O)[nH]c1=O)S(=O)(=O)c1cccc([N+](=O)[O-])c1	inactive	inactive	Not Active	inactive	inactive	inactive	inactive	inactive	inactive	inactive	inactive	EC50 [1]: 100 µM; CC50 [3]: > 100 µM; CC50 [8]: 95 µM; MCC [12]: ≥ 100 µM; EC50 [13]: 100 µM
CC(=O)Nc1ccc(S(=O)(=O)N(CCO)Cn2ccc(=O)[nH]c2=O)cc1	inactive	inactive	Not Active	inactive	inactive	inactive	inactive	inactive	inactive	inactive	inactive	Activity [17]: inactive; Activity [18]: Not Active; Activity [19]: Not Active; Activity [20]: inactive; Activity [21]: Not Active
